For 19 substances, ILS results are on record in ChEMBL document CHEMBL1124674, “Chemical and biological properties of a new series of cis-diammineplatinum(II) antitumor agents containing three nitrogen donors: cis-[Pt(NH3)2(N-donor)Cl]+” (J Med Chem, 1989).

What all share (assay type): functional, organism-based
Assay [1] relates to Mus musculus. Briefly: Compound is tested against sarcoma 180 ascites (S180a) in female CFW mice, and evaluated for the best percent of increase in life span at optimal dose of 160 mg/kg. More on the design: dose 160 mg/kg. Put shortly: (§1)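 Female CFW mice (18-25 g) were inoculated ip with 2×10^6 S180a cells on day 0. Single ip dose in 0.5 mL water on day 1, over 6 dose-doublings up to 320 mg/kg, 6 mice per dose. Controls got water; the cisplatin control got 8 mg/kg in 0.15 M NaCl. Run for twice control MST, with survivors counted dead then. %ILS, ≥50% = active.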

Assay [2] has as its system Mus musculus. Briefly: Compound is tested against sarcoma 180 ascites (S180a) in female CFW mice, and evaluated for the best percent of increase in life span at optimal dose of 320 mg/kg. More on the design: dose 320 mg/kg. Put shortly:
as §1

For assay [3], the system named is Mus musculus. As to the kind of experiment: Compound is tested against sarcoma 180 ascites (S180a) in female CFW mice, and evaluated for the best percent of increase in life span at optimal dose of 80 mg/kg. The arrangement: dose 80 mg/kg. The procedure, abridged: as §1
Assay [4] relates to Mus musculus. Briefly: Compound is tested against sarcoma 180 ascites (S180a) in female CFW mice, and evaluated for the best percent of increase in life span at optimal dose of 40 mg/kg. More on the design: dose 40 mg/kg. The procedure, abridged: as §1
Assay [5] concerns Mus musculus. As to the kind of experiment: Compound is tested against sarcoma 180 ascites (S180a) in female CFW mice, and evaluated for the best percent of increase in life span at optimal dose of 8 mg/kg. The arrangement: dose 8 mg/kg. The procedure, abridged: as §1

For orientation: ILS means the gain in survival time of treated over control animals, in per cent. For the substance “cis[Pt(NH3)2(N1-6-methyl-hydroxypyridine)Cl]Cl”, in assay [1], the ILS was 93%.

cis[Pt(NH3)2(N3-cytidinepyridine)Cl]NO3: the ILS in assay [2] amounted to 30%.

In assay [3], cis[Pt(NH3)2(N1-4-bromopyridine)Cl]Cl showed an ILS of 102%.

cis[Pt(NH3)2(N1-3-hydroxypyridine)Cl]Cl gave an ILS in assay [3] of 69%.

Take cis[Pt(NH3)2(N3-2,deoxycytidine)Cl]Cl: in assay [3], the ILS was determined as 85%.

Turning to “cis[Pt(NH3)2(N3-1-beta-D-arabinofuranosylcytocin)Cl]NO3.H2O”, in assay [1], the ILS came to 51%.

Turning to “cis[Pt(NH3)2(N1-6-methoxy-3-hydroxy-hydroxypyridine)Cl]Cl H2O”, the ILS in assay [3] came to 93%.

In turn, cis[Pt(NH3)2(N3-5-methylcytosine)Cl]NO3 gave an ILS in assay [1] of 84%.

The substance cis[Pt(NH3)2(N7-guanosine)Cl]NO3 gave an ILS in assay [1] of 79%.

“cis[Pt(NH3)2(N7-2,deoxyguanosine)Cl]NO3; H2O”: the ILS in assay [3] was found to be 88%.

For the substance “cis[Pt(NH3)2(N1-hydroxypyridine)Cl]Cl H2O”, in assay [1], the ILS came to 97%.

Regarding cis[Pt(NH3)2(N1-cytisine)Cl]Cl, the ILS in assay [3] is 92%.

In assay [4], cis[Pt(NH3)2(N3-1-methylcytosine)Cl]NO3 had an ILS of 73%.

As to cis[Pt(NH3)2(N1-4-chloropyridine)Cl]Cl, in assay [4], the ILS was 77%.

In assay [5], CISPLATIN gave an increase in life span (ILS) of 81%.

For the substance cis[Pt(NH3)2(N1-pyridine)Cl]Cl, the ILS in assay [4] is 103%; in assay [3], 26%.

On to “cis[Pt(NH3)2(N1-methyl isonicotinate)Cl]Cl”, for which, in assay [3], the ILS is 31%.

With [Pt(NH3)2(N1-pyridine)Cl]Cl, the ILS in assay [3] stood at 17%.

In assay [4], cis[Pt(NH3)2(N1-4-methylpyridine)Cl]Cl displayed an ILS of 83%.
